High-throughput results (PubChem BioAssay)
A selection: hits, their analogues and other compounds. The true share with any hit is near 2.2%.
F508del corr – correctors of CFTR F508del function in bronchial epithelial cells; hit rate 0.36% among 350,000; activity (quench increase), % at 7.58 µM; CFBE cells, YFP halide quenching; stimulated with forskolin plus potentiator P3; % fluorescence drop versus neutral controls;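 active = mean added fluorescence quench of at least 8% versus neutral control, with both replicates also reaching 8%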;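 also: cells transiently co-express mutant CFTR-F508del with the halide-sensitive YFP; corrector assay measuring rescue of mutant channel to the surface after 24 h compound exposure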
S100A4 MyoIIA – inhibitors of human S100A4 binding to myosin IIA peptide; P26447; S100A4/TAMRA-MyoIIA peptide fluorescence polarization; inhibition, % at 10.7 µM; hit rate 0.14% among 360,000; AID 652163;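 active = mean inhibition of at least 70% across replicates, with every replicate also reaching that level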
Target sequence (P26447 whole entry, looked up): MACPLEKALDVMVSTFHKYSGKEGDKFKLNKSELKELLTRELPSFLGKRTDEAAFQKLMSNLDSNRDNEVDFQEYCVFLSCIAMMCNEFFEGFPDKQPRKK
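Test system – S100A4 monomer (human) · Compound – single-point compound testing · Schedule – 5 min incubation before reading · Probe or stimulus – TAMRA-labelled myosin IIA heavy-chain peptide probe, 5 nM · Benchmarks – neutral control DMSO, positive control TFP · Medium – Calcium-containing HEPES buffer, pH 7.2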
dFosB act-1 – mouse delta FosB homodimer activation | P13346 | purified delta FosB, TAMRA-CDK5 oligo fluorescence polarization; percent of positive-control signal above neutral wells | activation, % at 25 µM | hit rate 0.99% among 340,000 | AID 493131;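 active = mean activation above about 17%, with every replicate also reaching it, limit read from the data, passing the limit was not always enough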
Target sequence (P13346 whole entry, looked up): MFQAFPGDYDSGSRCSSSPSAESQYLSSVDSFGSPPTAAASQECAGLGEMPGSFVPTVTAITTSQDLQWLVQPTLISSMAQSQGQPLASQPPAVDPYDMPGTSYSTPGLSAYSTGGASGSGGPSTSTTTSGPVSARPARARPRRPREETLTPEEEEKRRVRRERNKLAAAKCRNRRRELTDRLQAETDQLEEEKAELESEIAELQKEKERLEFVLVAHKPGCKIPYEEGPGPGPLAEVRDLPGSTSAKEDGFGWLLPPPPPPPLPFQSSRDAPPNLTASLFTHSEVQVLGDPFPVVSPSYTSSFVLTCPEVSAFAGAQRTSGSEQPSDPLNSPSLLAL
FGF22 binding-1 – shifts melting point of recombinant human FGF22. Q9HCT0. recombinant FGF22 thermal shift, SYPRO orange fluorescence; percent of sucrose octasulfate shift, DMSO zero. activity (Tm shift, normalised), % at 9.99 µM. hit rate 1.5% among 340,000. AID 651658;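 active = mean Tm shift, scaled 0 neutral to 100 positive control, at about 1.3% or above, every replicate too, limit read from the data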
Target sequence (Q9HCT0 whole entry, looked up): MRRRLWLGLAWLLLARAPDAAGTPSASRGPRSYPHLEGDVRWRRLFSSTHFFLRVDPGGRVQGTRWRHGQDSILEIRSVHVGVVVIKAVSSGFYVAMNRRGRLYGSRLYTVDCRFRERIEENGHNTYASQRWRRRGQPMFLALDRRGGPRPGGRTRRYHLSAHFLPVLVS
dFosB act-2 – enhances mouse delta FosB homodimer binding to DNA | activation, % at 24.9 µM | 2,400 tested, under 10 active | purified delta FosB, TAMRA-CDK5 oligo fluorescence polarization; normalised: neutral wells 0, positive control 100 | shares compounds with dFosB act-1;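 active = highest replicate activation at or above 34% and every replicate reaching that threshold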;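 also: higher polarization means more probe DNA bound by delta FosB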
FGF22 binding-2 – FGF22 (human) binding in thermal shift. recombinant FGF22 thermal shift, SYPRO orange fluorescence. shares compounds with FGF22 binding-1. AID 720646. hit rate 2% among 1,000. thermal shift activity, °C (ΔTm) at 38 µM;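 active = fitted rise in melting shift crosses a set limit at or below the top valid dose tested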
SYPRO no-protein – shows thermal shift signal without protein, FGF22 counter-screen; compound-only SYPRO orange thermal shift counter-screen, no protein; hit rate 2% among 1,000; shares compounds with FGF22 binding-1; AC50, µM (highest dose often 38 µM);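 active = rising signal whose fitted curve reaches the 0.54 level within the top valid dose, showing a melting point, actives reach about 13 µM in these data; inactive = the rest, including activity in the opposite direction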; also: value is where the raw curve crosses a fixed level and not half-maximal
* = called active by the depositor; i = inactive; ? = inconclusive; . = not tested or not shown; ! = not confirmed by another sample; [ ] = dose if it differs, or a comment.

SMILES	F508del corr	S100A4 MyoIIA	dFosB act-1	FGF22 binding-1	dFosB act-2	others
Cc1cc(C)c(NC(=O)CS(=O)CC(=O)Nc2ccc(F)cc2F)c(C)c1 (configuration not stated)	-0.4	-16.4	22.6*	0.0	1.2
COc1cc2c(cc1OC)-c1cc(Nc3cccc(C)c3)nc(=O)n1CC2	0.9	2.9	30.3*	-0.2	1.0
O=C(NC1CCCC1)N1CCCCN2[C@H](CO)[C@H](c3ccc(-c4cccnc4)cc3)[C@H]2C1	1.2	4.5	.	0.8	.
COc1ccc(Br)cc1/C=C/C(=O)NC(=S)Nc1ccc(CN2CCOCC2)cc1	-1.2	4.6	48.3*	-0.1	2.3
O=C(c1ccccc1)N1CC2(C1)[C@H](c1ccccc1)[C@H](CO)N2Cc1cc(F)ccc1F	2.2	-0.3	.	1.3*	.	FGF22 binding-2=0.152[42 µM];SYPRO no-protein=i
C[C@@H]1CCCCO[C@H](CN(C)C)[C@@H](C)CN([C@@H](C)CO)C(=O)c2cc(NS(=O)(=O)c3ccc(Cl)cc3)ccc2O1	-0.6	-17.9	.	.	.
CCN1CCN(C2=C(NS(=O)(=O)c3ccc(NC(C)=O)cc3)C(=O)c3ccccc3C2=O)CC1	-0.7	-12.1	-6.4	0.0	.
CCOc1ccc(C(=O)c2cc([N+](=O)[O-])ccc2N2CCOCC2)cc1	.	-4.7	-8.4	-0.1	.
Cc1c(NC(=O)c2ccc(C(=O)Nc3c(C)n(C)n(-c4ccccc4)c3=O)cc2)c(=O)n(-c2ccccc2)n1C	-2.2	2.2	-4.1	0.0	.
CCCC(=O)Nc1ccc2c(c1)OC[C@@H](C)N(C(=O)c1ccccc1F)C[C@H](C)[C@@H](OC)CN(C)C2=O	-0.4	.	.	.	.
COc1cccc(/C=C2/SC(=S)N(CCCC(=O)Nc3ccc(O)cc3)C2=O)c1	-2.7	-4.2	5.0	-0.1	.
CNC[C@@H]1Oc2ncc(Br)cc2C(=O)N([C@H](C)CO)C[C@@H]1C	1.8	-2.8	.	-0.1	.
O=C(N/N=C/c1ccc(-c2cccc(C(F)(F)F)c2)o1)c1ccccc1O	.	.	31.6*	.	3.6
C[C@H]1CN([C@@H](C)CO)S(=O)(=O)c2ccc(C#Cc3ccccc3F)cc2O[C@H]1CN(C)C(=O)Cc1cccnc1	5.2	-2.6	.	5.9*	.	FGF22 binding-2=0.09[42 µM];SYPRO no-protein=i
CC(C)NC(=O)N(C)C[C@H]1OCCCC[C@H](C)Oc2ccc(N(C)C)cc2C(=O)N([C@H](C)CO)C[C@H]1C	1.5	14.4	.	208.7*	.	FGF22 binding-2=0.168[42 µM];SYPRO no-protein=i
O=C(N/N=C/c1ccncc1)c1cccc(NC(=O)c2ccc(Cl)cc2)c1	4.1	7.2	41.1*	2.4*	5.0	FGF22 binding-2=0.066;SYPRO no-protein=i
Cc1nc2ccccn2c1C(=O)CSc1ccc(Cl)cc1Cl	.	.	49.8*	.	0.8
COCC(=O)Nc1ccc2c(c1)OC[C@@H](C)N(C)C[C@H](C)[C@@H](OC)CN(C)C2=O	-2.3	1.3	.	30.7*	.	FGF22 binding-2=0.094;SYPRO no-protein=i
COc1cccc(C(=O)N2C[C@H]3[C@@H](c4ccccc42)[C@@H](CO)N3Cc2cccnc2)c1	3.6	-2.1	.	0.0	.
C[C@H](CO)N1C[C@H](C)[C@H](CN(C)C(=O)c2ccc3c(c2)OCO3)Oc2cc(-c3ccncc3)ccc2S1(=O)=O	1.6	26.9	.	-0.3	.
O=C(O)/C=C/c1cccc(NC(=O)Nc2ccc([N+](=O)[O-])cc2)c1	0.2	-3.5	-0.4	1.6*	.	FGF22 binding-2=0.077;SYPRO no-protein=i
CCOc1cc(/C=N\NC(=O)Cc2ccccc2)ccc1OCC(=O)Nc1ccc(C)c(C)c1	.	.	24.0*	.	3.1
CCCN(C)C[C@@H]1OCCCC[C@@H](C)Oc2ccc(NC(=O)NC(C)C)cc2C(=O)N([C@@H](C)CO)C[C@@H]1C	-2.3	12.5	.	1.4*	.	FGF22 binding-2=0.066;SYPRO no-protein=i
Oc1ccccc1Nc1nc(NCc2ccco2)c2ccccc2n1	-1.9	-3.4	?	-0.2	.
COC(=O)c1ccc(/C=C2\Oc3ccccc3NC2=O)cc1	1.4	-1.0	33.1*	-0.4	-6.5
SMILES	F508del corr	S100A4 MyoIIA	dFosB act-1	FGF22 binding-1	dFosB act-2	others
CC(C)NC(=O)N[C@@H]1CC[C@H](CC(=O)N2CCCCC2)O[C@H]1CO	-1.6	-6.3	.	.	.
C[C@H]1CN([C@@H](C)CO)C(=O)c2cc(C3=CCCC3)cnc2O[C@H]1CN(C)C(=O)CN(C)C	-2.5	-1.1	.	1.4*	.	FGF22 binding-2=0.001;SYPRO no-protein=i
Cn1ncc2c(Nc3cccc(Cl)c3)nc(Nc3cccc(Cl)c3)nc21	-4.6	-0.9	31.4*	-0.2	1.4
Cc1cccc2nc(-c3cccc(NC(=O)c4ccc(Cl)cc4)c3)cn12	-1.8	13.3	20.6*	0.1	5.7
Cc1cc(C)c(NC(=O)CSCc2nc3sc(C)c(C)c3c(=O)[nH]2)c(Cl)c1	0.9	11.8	31.5*	0.1	0.7
CC(C(=O)NCc1ccc2c(c1)OCO2)N(c1ccccc1)S(C)(=O)=O (configuration not stated)	.	.	0.0	.	.
O=C(N/N=C\c1cccnc1)c1cc(-c2ccc(Cl)s2)[nH]n1	-1.3	-0.5	32.9*	1.3*	3.2	FGF22 binding-2=-0.186;SYPRO no-protein=i
COc1cc(C2Nc3cccc4cccc(c34)N2)cc(OC)c1OC(C)=O	.	.	1.5	.	.
CCN(CC)c1ccc(C=Nc2cccc(S(=O)(=O)N3CCOCC3)c2)c(O)c1	3.0	-2.8	4.9	0.4	.
COCC#Cc1ccc2c(c1)O[C@H](CN(C)Cc1ccccn1)[C@H](C)CN([C@@H](C)CO)S2(=O)=O	-0.1	.	.	.	.
CC(=O)Nc1ccc2nc(NC(=O)COc3ccc(C)cc3)sc2c1	-2.7	-5.0	19.3*	1.5*	-6.3	FGF22 binding-2=-0.001;SYPRO no-protein=11.5µM*
C[C@@H]1CCCCO[C@@H](CN(C)C(=O)c2ccccc2)[C@H](C)CN([C@@H](C)CO)C(=O)c2cc(NS(=O)(=O)c3ccc(F)cc3)ccc2O1	2.0	14.9	.	0.3	.
C[C@@H](NC(=O)C[C@@H]1CC[C@@H](NC(=O)C2CC2)[C@H](CO)O1)c1ccccc1	-1.7	-29.5	.	0.0	.
Cc1noc(C)c1NC(=O)N(C)C[C@@H]1OCCCC[C@@H](C)Oc2ccc(NC(=O)c3ccncc3)cc2C(=O)N([C@H](C)CO)C[C@H]1C	-3.8	-25.1	.	-0.2	.
Cc1cnc2ncc3sccc3c2c1	.	1.4	-17.4	-0.2	.
COc1ccc(NC(=O)COc2ccc(/C=N/NC(=O)c3cccnc3)cc2OC)cc1	-1.2	1.1	-10.7	-0.1	.
C#CCOCCOCCOCCNc1nc(N2CCOCC2)nc(N2CCN(C(=O)[C@H](CCCCN)n3cc([C@@H](N)C(C)CC)nn3)CC2)n1 (some centres not stated)	-1.1	-1.3	-5.2	0.1	.
